Converted amounts (≈) assume the structure as drawn.
What was measured:
Type in all cases: functional
[1] = test system: Trichophyton rubrum; assay: Antifungal activity against Trichophyton rubrum after 7 days by microbroth dilution method; details: 168 h
Method in brief: (§1)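 Clinical isolates supplied by a hospital were tested by NCCLS broth microdilution. Compounds were dissolved in DMSO, serially diluted in growth medium, inoculated and incubated at 35 C. Growth was read at 7 days for filamentous fungi. MIC80 was taken as the first well with about 80% less growth than the drug-free well.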

[2] = test system: Candida parapsilosis; assay: Antifungal activity against Candida parapsilosis ATCC 0306392 after 7 days by micro-broth dilution method; details: Lodderomyces parapsilosis, ATCC 0306392, 168 h
Method in brief: (§2)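 Micro-broth dilution followed NCCLS methods, using an ATCC standard quality-control strain for C. parapsilosis and a clinical isolate for C. tropicalis. Compounds were dissolved in DMSO, serially diluted in growth medium and incubated at 35 C. MIC80 was the first well with about 80% growth reduction compared with the drug-free well.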

[3] = test system: Microsporum; assay: Antifungal activity against Microsporum gypseum after 7 days by micro-broth dilution method; details: 168 h; method in brief: as §1
[4] = test system: Aspergillus fumigatus; assay: Antifungal activity against Aspergillus fumigatus after 7 days by micro-broth dilution method; details: 168 h; method in brief: as §1
[5] = test system: Cryptococcus neoformans; assay: Antifungal activity against Cryptococcus neoformans ATCC BLS108 after 72 hrs by micro-broth dilution method
Method in brief: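 This ATCC standard quality-control strain was tested in every assay by NCCLS microdilution. Test agents were dissolved in DMSO and serially diluted in growth medium. Cultures were incubated at 35 C and read at 72 h. MIC80 was the first well with approximately 80% reduced growth relative to the drug-free well.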

[6] = test system: Fonsecaea compacta; assay: Antifungal activity against Fonsecaea compacta after 7 days by micro-broth dilution method; details: 168 h; method in brief: as §1
[7] = test system: Candida albicans; assay: Antifungal activity against Candida albicans ATCC Y0109 after 24 hrs by micro-broth dilution method
Method in brief: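 An ATCC standard quality-control strain was included in each run of an NCCLS micro-broth dilution assay. Compounds were dissolved in DMSO, serially diluted in growth medium and incubated at 35 C. Reading was at 24 h, and MIC80 was the first well showing roughly 80% growth reduction versus the drug-free control.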

[8] = test system: Candida tropicalis; assay: Antifungal activity against Candida tropicalis after 7 days by micro-broth dilution method; details: 168 h; method in brief: as §2

Compound | MIC80 [1] | MIC80 [2] | MIC80 [3] | MIC80 [4] | MIC80 [5] | MIC80 [6] | MIC80 [7] | MIC80 [8]
Nc1ccc(N2CCN(CC(O)(Cn3cncn3)c3ccc(F)cc3F)CC2)c(F)c1 (stereo unspecified) | 0.25 µg/mL (≈ 0.578 µM) | 0.25 µg/mL (≈ 0.578 µM) | 0.0625 µg/mL (≈ 0.145 µM) | 4 µg/mL (≈ 9.25 µM) | 0.0152 µg/mL (≈ 0.0351 µM) | 0.25 µg/mL (≈ 0.578 µM) | 0.25 µg/mL (≈ 0.578 µM) | 4 µg/mL (≈ 9.25 µM)
O=C(Nc1ccc(N2CCN(CC(O)(Cn3cncn3)c3ccc(F)cc3F)CC2)c(F)c1)c1ccccc1 (stereo unspecified) | 0.0152 µg/mL (≈ 0.0283 µM) | 0.0152 µg/mL (≈ 0.0283 µM) | 0.0152 µg/mL (≈ 0.0283 µM) | 1 µg/mL (≈ 1.86 µM) | 0.0625 µg/mL (≈ 0.116 µM) | 0.25 µg/mL (≈ 0.466 µM) | 0.0625 µg/mL (≈ 0.116 µM) | 0.0039 µg/mL (≈ 0.00727 µM)
C[C@@H]1[C@H](O)[C@@H](C)/C=C/C=C/C=C/C=C/C=C/C=C/C=C/[C@H](O[C@@H]2O[C@H](C)[C@@H](O)[C@H](N)[C@@H]2O)C[C@@H]2O[C@](O)(C[C@@H](O)C[C@@H](O)[C@H](O)CC[C@@H](O)C[C@@H](O)CC(=O)O[C@H]1C)C[C@H](O)[C@H]2C(=O)O [AMPHOTERICIN B] | 1 µg/mL (≈ 1.08 µM) | 0.0152 µg/mL (≈ 0.0164 µM) | 0.0039 µg/mL (≈ 0.00422 µM) | 4 µg/mL (≈ 4.33 µM) | 1 µg/mL (≈ 1.08 µM) | 16 µg/mL (≈ 17.3 µM) | 1 µg/mL (≈ 1.08 µM) | 0.0625 µg/mL (≈ 0.0676 µM)
OC(Cn1cncn1)(Cn1cncn1)c1ccc(F)cc1F [FLUCONAZOLE] | 0.25 µg/mL (≈ 0.816 µM) | 1 µg/mL (≈ 3.27 µM) | 0.25 µg/mL (≈ 0.816 µM) | 64 µg/mL (≈ 209 µM) | 1 µg/mL (≈ 3.27 µM) | 16 µg/mL (≈ 52.2 µM) | 4 µg/mL (≈ 13.1 µM) | 1 µg/mL (≈ 3.27 µM)
CCC(C)n1ncn(-c2ccc(N3CCN(c4ccc(OCC5COC(Cn6cncn6)(c6ccc(Cl)cc6Cl)O5)cc4)CC3)cc2)c1=O (stereo unspecified) [ITRACONAZOLE] | 0.0152 µg/mL (≈ 0.0215 µM) | 0.25 µg/mL (≈ 0.354 µM) | 0.0152 µg/mL (≈ 0.0215 µM) | 1 µg/mL (≈ 1.42 µM) | 1 µg/mL (≈ 1.42 µM) | 0.25 µg/mL (≈ 0.354 µM) | 1 µg/mL (≈ 1.42 µM) | 0.25 µg/mL (≈ 0.354 µM)
CC(=O)N1CCN(c2ccc(OC[C@H]3CO[C@](Cn4ccnc4)(c4ccc(Cl)cc4Cl)O3)cc2)CC1 [KETOCONAZOLE] | 0.0625 µg/mL (≈ 0.118 µM) | 0.0625 µg/mL (≈ 0.118 µM) | 0.0039 µg/mL (≈ 0.00734 µM) | 1 µg/mL (≈ 1.88 µM) | 0.0625 µg/mL (≈ 0.118 µM) | 0.0625 µg/mL (≈ 0.118 µM) | 0.0625 µg/mL (≈ 0.118 µM) | 0.0625 µg/mL (≈ 0.118 µM)
C[C@@H](c1ncncc1F)[C@](O)(Cn1cncn1)c1ccc(F)cc1F [VORICONAZOLE] | 0.0039 µg/mL (≈ 0.0112 µM) | 1 µg/mL (≈ 2.86 µM) | 0.0039 µg/mL (≈ 0.0112 µM) | > 64 µg/mL | 0.0152 µg/mL (≈ 0.0435 µM) | 0.0152 µg/mL (≈ 0.0435 µM) | 0.0152 µg/mL (≈ 0.0435 µM) | 0.25 µg/mL (≈ 0.716 µM)

— ChEMBL document CHEMBL1147868, “Synthesis of novel triazole derivatives as inhibitors of cytochrome P450 14alpha-demethylase (CYP51)” (2007)
